Experiments:
[1] = In vivo metabolic stability, mouse blood 5 min pi, without or with PA; set-up: species or system Swiss albino mice; details: peripheral mouse blood, HPLC; for Intact radiopeptide, 5 min pi (+ phosphoramidon): PA coinjected, n=2; for Intact radiopeptide, 5 min pi: radioligand alone, n=3
Procedure, shortened: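 Healthy male Swiss albino mice (30 ± 5 g) were injected with the 177Lu-labelled test peptide alone (n = 3) or with coinjected phosphoramidon (n = 2). Blood was collected at 5 min pi and analysed by HPLC radiochromatography for the percentage of intact radioligand.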

[2] = tested on: PC-3 xenografts; experiment: Biodistribution over time; type: in vivo, BALB/c nu/nu mice; details: 24 hr pi vs peak at 1 hr pi, 100 pmol
Procedure, shortened: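 PC-3-xenografted BALB/c nu/nu mice received the 177Lu-labelled test peptide (80 kBq, 100 pmol/animal, 100 μl) with coinjected NEP inhibitor phosphoramidon. Animals were euthanized at 0.5, 1, 2, 4, 24, 48 and 90 hr pi, and tumour and organ activity uptake were measured.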

[3] = tested on: PC-3 xenografts; experiment: Experimental in vivo therapy; set-up: species or system BALB/c nu/nu mice
[4] = tested on: PC-3 xenografts; experiment: Influence of PA coinjection on biodistribution; type: in vivo, BALB/c nu/nu mice; details: 1 hr pi
[5] = tested on: PC-3 xenografts; experiment: Influence of injected peptide dose on biodistribution; type: in vivo, BALB/c nu/nu mice; details: 750 pmol in comparison to 50 pmol, 1 hr pi
Procedure, shortened: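 PC-3-xenografted BALB/c nu/nu mice (17 ± 2 g; tumours 0.19 ± 0.06 g) were injected with 80 kBq of the 177Lu-labelled test peptide at a total peptide dose of 50, 100, 250, 500 or 750 pmol/animal, with phosphoramidon coinjection. Tumour and organ uptake were measured at 1 hr pi; tumour slices were also examined by ex vivo autoradiography.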

[6] = tested on: PC-3 xenografts; experiment: Dosimetry estimates; set-up: species or system BALB/c nu/nu mice; details: per 60 MBq treatment cycle (200 pmol)
Procedure, shortened: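 Organ absorbed doses were estimated for a 100 pmol injection of the 177Lu-labelled test peptide. The estimate used time-course biodistribution data from PC-3-xenografted nude mice and a MOBY-phantom dosimetry model. Other peptide masses were scaled by the ratio of 1 hr uptake at 50–250 pmol to the 100 pmol 1 hr uptake; uptake versus mass was fitted with exponential curves. Doses were expressed per 60 MBq cycle.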

| SMILES | Intact radiopeptide, 5 min pi (+ phosphoramidon) [1] [%] | Intact radiopeptide, 5 min pi [1] [%] | Decrease of tumor uptake [2] | Median survival compared with controls ([3]; 6 cycles iv every second day, n=11-12) | Tumor growth ([3]; 6 cycles, 200 pmol/60 MBq, +PA) | Increase of pancreatic uptake with PA ([4]; 50 pmol, PA vs control) | Increase of tumor uptake with PA ([4]; 50 pmol, PA vs control) [fold] | Amplification of tumor uptake with PA ([4]; PA coinjection) [%] | Decrease of tumor uptake [5] | Estimated absorbed dose to the kidneys [6] [Gy] | Estimated absorbed dose to the tumor [6] [Gy] |
| --- | --- | --- | --- | --- | --- | --- | --- | --- | --- | --- | --- |
| CC(C)C[C@H](NC(=O)C[C@H](O)[C@H](CC(C)C)NC(=O)[C@H](Cc1c[nH]cn1)NC(=O)CNC(=O)[C@@H](NC(=O)[C@H](C)NC(=O)[C@H](Cc1c[nH]c2ccccc12)NC(=O)[C@H](CCC(N)=O)NC(=O)[C@@H](Cc1ccccc1)NC(=O)COCCOCCNC(=O)CN1CCN(CC(=O)O)CCN(CC(=O)O)CCN(CC(=O)O)CC1)C(C)C)C(N)=O [^177Lu-DOTA-PEG2-RM26, metal not drawn] | > 96 | 64.7 ± 4.6 | – | – | – | – | – | – | – | – | – |
| CC(C)C[C@H](NC(=O)C[C@H](O)[C@H](CC(C)C)NC(=O)[C@H](Cc1c[nH]cn1)NC(=O)CNC(=O)[C@@H](NC(=O)[C@H](C)NC(=O)[C@H](Cc1c[nH]c2ccccc12)NC(=O)[C@H](CCC(N)=O)NC(=O)[C@@H](Cc1ccccc1)NC(=O)COCCOCCNC(=O)CCC(C(=O)O)N1CCN(CC(=O)O)CCN(CC(=O)O)CCN(CC(=O)O)CC1)C(C)C)C(N)=O (stereo partly drawn) [^177Lu-DOTAGA-PEG2-RM26, metal not drawn] | > 98 | 70.7 ± 3.1 | fourfold | significant prolongation of median survival | significant inhibition of tumor growth | threefold | 1.6 | 60 | threefold | 5 | 11 |
| CC(C)C[C@H](NC(=O)C[C@H](O)[C@H](CC(C)C)NC(=O)[C@H](Cc1c[nH]cn1)NC(=O)CNC(=O)[C@@H](NC(=O)[C@H](C)NC(=O)[C@H](Cc1c[nH]c2ccccc12)NC(=O)[C@H](CCC(N)=O)NC(=O)[C@@H](Cc1ccccc1)NC(=O)COCCOCCNC(=O)CCC(C(=O)O)N1CCN(CC(=O)O)CCN(CC(=O)O)CC1)C(C)C)C(N)=O (stereo partly drawn) [^177Lu-NODAGA-PEG2-RM26, metal not drawn] | > 96 | 64.0 ± 2.0 | – | – | – | – | – | – | – | – | – |

Source: PMC6852655 (International Journal of Cancer, 2019)
